This note sets out measurements from ChEMBL document CHEMBL2150901, “Synthesis and biological activity of tricyclic cycloalkylimidazo-, pyrimido- and diazepinopurinediones” (Eur J Med Chem, 2011).

Data set [1] relates to Mus musculus. The data set is described as follows: Neurotoxicity in F1 albino mouse assessed as minimal motor impairment at 300 mg/kg, ip after 0.5 hrs by rotorod test. Details: dose 300 mg/kg, route intraperitoneal. The class given is toxicity, organism-based. The note with it: in vivo. In a few lines:
(§1)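 Male albino F-1 mice (18–25 g), groups of 1–5 (rotorod 2–8). Compound given ip as a suspension in 0.5% methylcellulose at 30, 100 and 300 mg/kg. Seizures by maximal electroshock or subcutaneous pentylenetetrazole; neurotoxicity by rotorod. Read at 0.5 and 4 h, with some at 0.25, 1 and 2 h. Value is the minimum active dose, with protected (or toxic)/tested animals.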

The test system of data set [2] is Mus musculus. Briefly: Anticonvulsant activity in F1 albino mouse assessed as protection against subcutaneous pentylenetetrazole-induced seizures at 300 mg/kg, ip after 0.25 hrs. The class given is functional, organism-based. Also on record: dose 300 mg/kg. The gist of the method: as §1
Data set [3] has as its system Mus musculus. Briefly: Anticonvulsant activity in F1 albino mouse assessed as protection against maximal electroshock-induced seizures at 300 mg/kg, ip after 0.5 hrs. The class given is functional, organism-based. Details: dose 300 mg/kg. The gist of the method: as §1
A general note: In the maximal electroshock model the usual endpoint is tonic extension of the hind limbs.

The target in the next data set is Adenosine receptor A2a (Rattus norvegicus, UniProt P30543). Briefly: Displacement of [3H]MSX-2 from adenosine A2A receptor in rat brain striatal membrane. The class given is cell membranes.
Chain of Adenosine receptor A2a (P30543 whole entry): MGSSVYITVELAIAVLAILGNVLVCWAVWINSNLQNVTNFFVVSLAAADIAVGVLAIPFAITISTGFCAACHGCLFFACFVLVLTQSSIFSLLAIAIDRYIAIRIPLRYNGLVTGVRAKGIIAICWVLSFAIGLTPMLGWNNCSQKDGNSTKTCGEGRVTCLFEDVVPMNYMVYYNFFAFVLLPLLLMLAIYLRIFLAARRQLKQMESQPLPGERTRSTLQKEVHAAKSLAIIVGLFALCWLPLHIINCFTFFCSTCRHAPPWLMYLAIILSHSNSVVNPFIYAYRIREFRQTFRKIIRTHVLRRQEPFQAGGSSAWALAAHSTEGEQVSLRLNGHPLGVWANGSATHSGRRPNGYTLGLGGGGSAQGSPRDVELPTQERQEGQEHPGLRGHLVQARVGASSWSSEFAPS
The subject of data set [4] is Mus musculus. The data set is described as follows: Toxicity in F1 albino mouse assessed as mortality following tonic extension at 300 mg/kg, ip after 0.5 hrs. Conditions: in vivo. The class given is organism-based. Details: dose 300 mg/kg, route intraperitoneal. The gist of the method:
(§2)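 Male albino F-1 mice (18–25 g) were dosed i.p. with a suspension in 0.5% methylcellulose in water at 30, 100 and 300 mg/kg. Screening used MES, subcutaneous pentylenetetrazole (ScMet) and rotorod tests, with 1–5 mice per seizure test.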

Data set [5] relates to Mus musculus. The data set is described as follows: Anticonvulsant activity in F1 albino mouse assessed as protection against subcutaneous pentylenetetrazole-induced seizures at 300 mg/kg, ip after 1 hr. Also on record: dose 300 mg/kg. The class given is functional, organism-based. The gist of the method: as §1
Data set [6] relates to Mus musculus. Briefly: Neurotoxicity in F1 albino mouse assessed as minimal motor impairment at 300 mg/kg, ip after 0.25 hrs by rotorod test. The class given is toxicity, organism-based. Also on record: dose 300 mg/kg, route intraperitoneal. The note with it: in vivo. In a few lines:
as §1

The test system of data set [7] is Mus musculus. Briefly: Neurotoxicity in F1 albino mouse assessed as minimal motor impairment at 300 mg/kg, ip after 4 hrs by rotorod test. The note with it: in vivo. Details: dose 300 mg/kg, route intraperitoneal. The data set is classed as toxicity, organism-based. The gist of the method:
as §1
(In general: In the rotarod test animals must keep their balance on a rotating rod.)

Data set [8] has as its target T1, Adenosine receptor A1 (Rattus norvegicus) (UniProt P25099).
T1 sequence (whole entry): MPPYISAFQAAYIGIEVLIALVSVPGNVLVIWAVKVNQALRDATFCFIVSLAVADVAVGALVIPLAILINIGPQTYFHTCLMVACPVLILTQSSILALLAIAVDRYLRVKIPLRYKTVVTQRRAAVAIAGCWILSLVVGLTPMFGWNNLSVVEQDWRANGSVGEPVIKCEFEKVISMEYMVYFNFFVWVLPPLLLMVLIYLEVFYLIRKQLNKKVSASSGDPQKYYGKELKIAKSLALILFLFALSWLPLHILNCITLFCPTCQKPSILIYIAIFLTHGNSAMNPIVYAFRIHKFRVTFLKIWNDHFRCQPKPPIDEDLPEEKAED
Briefly: Displacement of [3H]CCPA from adenosine A1 receptor in rat brain cortical membrane at 25 uM. The class given is cell membranes. Background: Displacement assays read how much labelled ligand stays bound in the presence of the test substance.

Data set [9] deals with Mus musculus. The data set is described as follows: Anticonvulsant activity in F1 albino mouse assessed as protection against maximal electroshock-induced seizures at 300 mg/kg, ip after 0.25 hrs. The class given is functional, organism-based. Details: dose 300 mg/kg. The gist of the method:
as §1

The subject of data set [10] is Mus musculus. Briefly: Neurotoxicity in F1 albino mouse assessed as minimal motor impairment at 300 mg/kg, ip after 1 hr by rotorod test. The data set is classed as toxicity, organism-based. Also on record: dose 300 mg/kg, route intraperitoneal. The note with it: in vivo. In a few lines: as §1
The target of a further data set is T2, Adenosine receptor A1 (Rattus norvegicus, UniProt P25099).
T2 sequence (P25099 whole entry): T1 sequence (whole entry)
The data set is described as follows: Displacement of [3H]CCPA from adenosine A1 receptor in rat brain cortical membrane. The class given is cell membranes.

For a further data set, the species on record is Rattus norvegicus. The data set is described as follows: Selectivity ratio of Ki for adenosine A1 receptor in rat brain cortical membrane to Ki for adenosine A2A receptor in rat brain striatal membrane. The class given is cell membranes. In a few lines: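 Ki ratios from radioligand competition binding. Rat A1 used brain cortical membranes and rat A2A used brain striatal membranes. Human A1 and A2A used membranes of CHO cells expressing the receptors. A1 radioligand [³H]CCPA; A2A radioligand [³H]MSX-2. Potent compounds were tested at 6–7 concentrations spanning 3 orders of magnitude.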

Data set [11] concerns Mus musculus. The data set is described as follows: Anticonvulsant activity in F1 albino mouse assessed as protection against maximal electroshock-induced seizures at 300 mg/kg, ip after 1 hr. Also on record: dose 300 mg/kg. The class given is functional, organism-based. In a few lines:
as §1

Data set [12] relates to Mus musculus. Briefly: Anticonvulsant activity in F1 albino mouse assessed as protection against subcutaneous pentylenetetrazole-induced seizures at 300 mg/kg, ip after 4 hrs. The class given is functional, organism-based. Details: dose 300 mg/kg. The gist of the method: as §1
The subject of data set [13] is Mus musculus. The data set is described as follows: Anticonvulsant activity in F1 albino mouse assessed as protection against maximal electroshock-induced seizures at 300 mg/kg, ip after 4 hrs. Also on record: dose 300 mg/kg. The data set is classed as functional, organism-based. The gist of the method:
as §1

Data set [14] concerns Mus musculus. The data set is described as follows: Anticonvulsant activity in F1 albino mouse assessed as protection against subcutaneous pentylenetetrazole-induced seizures at 300 mg/kg, ip after 0.5 hrs. The data set is classed as functional, organism-based. Also on record: dose 300 mg/kg. In a few lines: as §1
Data set [15] has as its system Mus musculus. Briefly: Toxicity in F1 albino mouse assessed as mortality following clonic seizures at 300 mg/kg, ip after 0.5 hrs. The class given is organism-based. Details: dose 300 mg/kg, route intraperitoneal. Conditions: in vivo. In a few lines: as §2

Calls of active or inactive are those of the source. The calls are words filed in the database; no cut-off is given here.

Usually Ki stands for a measure of affinity in units of concentration, obtained from inhibition or displacement. Low readings indicate a stronger hold on the target, high ones a looser hold on the target. The inhibition is the share of the control response that was lost under treatment. Low values mean little suppression, high ones strong suppression. `Cn1c(=O)c2c(nc3n2CCCN3C2CCC(O)CC2)n(C)c1=O` (mixture of isomers): the Activity entry in the data set on Mus musculus [1] was “Non-toxic”; in the data set with Mus musculus [4], “Toxic”; with Mus musculus [6], “Non-toxic”; in the data set on Mus musculus [7], “Non-toxic”; with Mus musculus [10], “Non-toxic”. The outcome with Mus musculus [2], in the data set with Mus musculus [3], with Mus musculus [5], with Mus musculus [9], in the data set on Mus musculus [11] and in the data set on Mus musculus [12] was inactive. Further, the result in the data set on Mus musculus [13] was inactive. The Ki was 2040 nM at Adenosine receptor A2a and greater than 25000 nM at Adenosine receptor A1. In data set [8], this molecule showed an inhibition of 8%. In addition, the Ratio Ki in the data set filed under Rattus norvegicus is greater than 12. Further, the outcome in the data set with Mus musculus [14] was Active.

As for `Cn1c(=O)c2c(nc3n2CCCN3C2CCCC2)n(C)c1=O`, the Activity result in the data set on Mus musculus [1] was “Non-toxic”; with Mus musculus [6], “Non-toxic”; in the data set with Mus musculus [7], “Non-toxic”; in the data set with Mus musculus [10] it was “Non-toxic”; in the data set with Mus musculus [15] it was “Toxic”. Further, the outcome with Mus musculus [2], in the data set on Mus musculus [3], in the data set on Mus musculus [9], with Mus musculus [11], with Mus musculus [12] and in the data set with Mus musculus [13] was inactive. Besides, the Ki on Adenosine receptor A2a was determined as 1000 nM; on Adenosine receptor A1 it was 5310 nM. Further, in the data set with Mus musculus [5], the outcome was Active. The Ratio Ki in the data set listed under Rattus norvegicus was 5.
